Tests used:
[1] = folding enthalpy; higher = less favourable; fluorescence melt of hairpins on a sequencing array, two-state fit; settings: sodium 0.088 M
Procedure, shortened: (§1)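 Hairpins were imaged by Cy3 fluorescence on a sequenced MiSeq flow cell with annealed Cy3 and quencher oligos, in 50 mM Na-HEPES pH 8.0, 25 mM NaCl, in 2.5 °C steps up to 60 °C. Bootstrapped two-state fits of normalised signals gave melting temperature and folding enthalpy. Four replicates were combined by inverse variance, and fitted temperatures were raised by 9.35 °C to match UV melts.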

[2] = melting temperature; fluorescence melt of hairpins on a sequencing array, two-state fit, raised by 9.35 °C to match UV melts; settings: sodium 0.088 M
Procedure, shortened: as §1

Sequence | folding enthalpy [1] [kcal/mol] | Tm [2] [°C]
GCGGCACCCGC ((((...)))) | -21.9 | 56.4
GATCCGTCGCGGATC ((((((...)))))) | -35.8 | 59
GATCCCTTCGGGGATC ((((((....)))))) | -39.8 | 65.2
GTCGGGGGAAACCCTGAC (((.(((....))).))) | -53.6 | 53.4
GTCGACGGAAACATCGAC (((((.(....).))))) | -39.8 | 46.3
GCGTGGCCACGC ((((....)))) | -43.9 | 62.8
CGAACGGAAACGTTATCG ((((((....)))..))) | -14.6 | 28.8
GATTTTACGAAAGTAATC (((..(((....)))))) | -13.6 | 26.3
GTGACGCCGAAAGGCCAC (((..(((....)))))) | -11.8 | 45.2
GTAGGGGGAAACCTCTAC ((((.((....)).)))) | -33 | 44.6
GCGGGACTCCGC ((((....)))) | -27.3 | 67.7
GTTGGTGGAAACATCAAC ((((.((....)).)))) | -37.8 | 46.5
GCAAAGCGAAAGCTTGC (((.(((....)))))) | -23.8 | 64.5
GGACTCCGAAAGGATTCC (((.(((....))).))) | -30.2 | 47
GGAGCACGAAAGTGATCC (((.(((....))).))) | -38.3 | 66.2
GTTGGTGGAAACACTAGC (.(.(((....))).).) | -9.95 | 27.8
GCGGGCAGCCGC ((((....)))) | -16.4 | 63.5
GTCCGCCCGAAAGGGGAC (((..(((....)))))) | -18.7 | 47.3
GCTTACGCGAAAGCGAGC (((..(((....)))))) | -12.7 | 43
GCGCAAGGAAACTTGTGC ((.((((....)))).)) | -48.9 | 54.9
GCCAGTCGAAAGACAGGC (((.(((....))).))) | -29.6 | 62.8
GCGCGGCGAAAGCAGTGC ((.(.((....)).).)) | -29.1 | 65.5
GGTATGTCGAAAGACACC (((..(((....)))))) | -12.1 | 34.8
GGGGCTGGAAACGGTCCC (((.(.(....).).))) | -33 | 49.6

Sequence | folding enthalpy [1] [kcal/mol] | Tm [2] [°C]
GAAGGCCGAAAGGCATTC (((.(((....))).))) | -24.2 | 62.6
GGCATCGGAAACGGTGTC (.((.((....)).)).) | -25.7 | 44.8
GAAAGCGGAAACGCTTCC (.(((((....))))).) | -12.3 | 41.4
GTCCCTACGAAAGTAGAC (((..(((....)))))) | -9.91 | 25.9
GACGACGAAAGTCAGGTC ((((((....)))..))) | -19.9 | 44.3
GGGCACCGAAAGGTCCC (((.(((....)))))) | -34 | 54.5
GGACCCGAAAGGGGCTCC ((((((....)))..))) | -9.41 | 56.5
GCGATTCATCGC ((((....)))) | -30.1 | 58.3
GTGTTGGGAAACCAACAC (((((((....))))))) | -43.1 | 63.5
GTTAATCGAAAGATCAAC (((.(((....))).))) | -14.7 | 30.2
GGTCAATCGAAAGATACC (((..(((....)))))) | -13.3 | 26.9
GATCGGGGGTCCGATC ((((((....)))))) | -34.3 | 57
GCGTAAGGAAACTTATGC ((.((((....)))).)) | -31.2 | 45.6
GAAACCGAAAGGTTTC ((((((....)))))) | -29.4 | 67.1
GTAGGTCGAAAGACATAC (((.(((....))).))) | -29.7 | 51.9
GCTGATCGAAAGATAAGC (((.(((....))).))) | -35.1 | 49.5
GAAAAAGAAATTTTTC ((((((....)))))) | -14.6 | 28.1
GCGGTTACCCGC ((((....)))) | -28.4 | 56.7
GTGACGGGAAACCGTTGC (..((((....))))..) | -17.6 | 45.4
GTATCGGGAAACCGATGC (.(((((....))))).) | -22.2 | 53.3
GGAGGTGAAAACCTCC ((((((....)))))) | -33.8 | 66.2
GTCGATGGAAACATTGGC (.(.(((....))).).) | -29.2 | 35.1
CCTCAGAAATGAGG (((((....))))) | -19.7 | 45.2
GATCACGTCTGTGATC ((((((....)))))) | -37.7 | 59.5

Sequence | folding enthalpy [1] [kcal/mol] | Tm [2] [°C]
GTTGGGACGAAAGTCAAC (((..(((....)))))) | -19.6 | 41.5
GATCCGCGAAAGCGATC (((.(((....)))))) | -14 | 44.6
GCGAACGAAAGTTTTCGC ((((((....)))..))) | -26.6 | 44.1
GGACTTGGAAACAGGTCC ((((.((....)).)))) | -46.5 | 49.4
GATCTTCAATAAGATC ((((((....)))))) | -30.6 | 39.8
GCGATCGTCGC ((((...)))) | -20.2 | 45.9
GTGATGCCGAAAGGCCAC (((..(((....)))))) | -13.5 | 41.6
GGTCCCCGAAAGGGCACC (((.(((....))).))) | -19.3 | 49
GATCGACATTCGATC ((((((...)))))) | -36.1 | 49.9
GATCGTCTTAACGATC ((((((....)))))) | -41.3 | 58.5
GACACCGAAAGGTGTGTC ((((((....)))..))) | -11.3 | 61.6
CTCGTGAAAACGAG (((((....))))) | -21.4 | 53.5
GGCTAGCCGAAAGGCGCC (((..(((....)))))) | -15.9 | 59
GACAGCACGAAAGTGGTC (((..(((....)))))) | -13.7 | 36
GTTTCAGGAAACTGAAGC (.(((((....))))).) | -22.2 | 38.9
GGGCTCGGAAACGGGTCC ((.(.((....)).).)) | -34.5 | 48.6
GCATGCGAAAGCAAGTGC ((((((....)))..))) | -17.8 | 46.8
GTACCTCGAAAGAGTAC (((.(((....)))))) | -20.8 | 42.5
GTTGCTGGAAACAGTAGC (.(.(((....))).).) | -19.7 | 35.3
GATCAGACGGCTGATC ((((((....)))))) | -52.4 | 51.7
GATGATCCGAAAGGAATC (((..(((....)))))) | -14.3 | 34.7
GATCACCGTGTGATC ((((((...)))))) | -42.3 | 58.3
GATCTAACCATAGATC ((((((....)))))) | -31.7 | 38.2
GGAAAGCGAAAGCTTCC (((.(((....)))))) | -18.1 | 53.7

Sequence | folding enthalpy [1] [kcal/mol] | Tm [2] [°C]
GCTATGCGAAAGCTTAGC ((((.((....)).)))) | -28.9 | 60.8
GAACAAGGAAACTTGCTC ((.((((....)))).)) | -19.4 | 29.4
GATCTTGTCCAAGATC ((((((....)))))) | -34.2 | 50.1
GGCACAGGAAACTGTACC ((.((((....)))).)) | -29.6 | 44.3
GAAACGAAAGTTTC (((((....))))) | -29.1 | 53.4
GCAGCATCGAAAGATTGC (((..(((....)))))) | -16.9 | 33.9
GCTACGCGAAAGCTAAGC (((..((....))..))) | -13.1 | 38.8
GTGCCTACGAAAGTACAC (((..(((....)))))) | -4.56 | 37.8
GATCACGAAAGTGGAATC ((((((....)))..))) | -10.3 | 32.1
GATCCCGTGGGGATC ((((((...)))))) | -32.4 | 64.5
GCAGCAGGAAACTGCCAC (..((((....))))..) | -11 | 31.6
GTCTAGCGAAAGCTGAC (((.(((....)))))) | -21.1 | 50.5
GCTTAGCGAAAGCTACGC ((.((((....)))).)) | -22.4 | 51.9
GCGTATATACGC ((((....)))) | -27.1 | 55
GTGTTTGGAAACAAATGC (..((((....))))..) | -21.7 | 34.8
GATCCGATCCCGGATC ((((((....)))))) | -38.9 | 55.6
GTTTGGACGAAAGTCAAC (((..(((....)))))) | -12.7 | 34.7
GAGAGCCGAAAGGCACTC (((.(((....))).))) | -20.2 | 61.1
GGCTACCGAAAGGTGCC (((.(((....)))))) | -31.3 | 61.2
GATCCTCTATAGGATC ((((((....)))))) | -40.8 | 51.9
GCAGCCGAAAGGCGTGC ((((((....))).))) | -16.5 | 65

— the array DNA melting data of Ke et al. (doi:10.1101/2024.01.08.574731)
